The subject of one assay is HeLa. The assay can be described thus: Cytotoxicity against human HeLa cells assessed as reduction in cell viability after 72 hrs by CellTiter-Glo assay. Type of assay: functional, cell-based. An outline of the steps: (§1)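 Cells were treated across a dose-response range for 72 h, and viability was read by CellTiter-Glo luminescence. Measurements were made in triplicate and reported with standard error.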
On the technique in general: Cellular ATP, detected with luciferase, serves as a proxy for viable cell number.

In assay [1] the test system is HCT-116. In words: Induction of cell cycle arrest in human HCT116 cells assessed as accumulation of 4N DNA content at 500 nM after 48 hrs by propidium iodide staining-based flow cytometry. It counts as functional. On the technique in general: In flow cytometry, cells or beads pass a laser one at a time.
In a further assay the test system is HEK293. In words: Cytotoxicity against human HEK293 cells assessed as reduction in cell viability after 72 hrs by CellTiter-Glo assay. Type of assay: cell-based. The note with it: HEK293, 72 h. An outline of the steps: as §1
The test system of the next assay is PC-3. In words: Cytotoxicity against human PC3 cells assessed as reduction in cell viability after 72 hrs by CellTiter-Glo assay. Type of assay: functional, cell-based. The conditions noted are these: PC-3, 72 h. In outline: as §1
Assay [2] relates to HCT-116. The assay can be described thus: Cytotoxicity against human HCT116 cells assessed as reduction in cell viability after 72 hrs by CellTiter-Glo assay. Type of assay: functional, cell-based. The note with it: HCT-116, 72 h. In outline: as §1
Assay [3] deals with T1, Aurora kinase B (Homo sapiens, UniProt Q96GD4). In words: Inhibition of recombinant full length His-tagged human Aurora B expressed in baculovirus expression system by Z'LYTE assay. In outline:
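Z'LYTE biochemical kinase assay run at the Km ATP concentration for each kinase. IC50 was determined and reported ± standard error.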

The target in assay [4] is T1, Aurora kinase B. In words: Inhibition of Aurora B in human HCT116 cells assessed as reduction in histone H3 phosphorylation at S10 residues after 4 hrs by Western blot analysis. Type of assay: cell-based. In outline:
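Cells were exposed to compound in dose-response for 4 h, then lysed for western blotting of histone H3 pS10. The cellular EC50 was derived from the dose-response curves. Three replicate experiments were run.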
For orientation: Immunoblotting shows a protein as a band on a membrane.

A further assay addresses T2, Aurora kinase C (Homo sapiens, UniProt Q9UQB9).
T2 sequence (Q9UQB9 whole entry): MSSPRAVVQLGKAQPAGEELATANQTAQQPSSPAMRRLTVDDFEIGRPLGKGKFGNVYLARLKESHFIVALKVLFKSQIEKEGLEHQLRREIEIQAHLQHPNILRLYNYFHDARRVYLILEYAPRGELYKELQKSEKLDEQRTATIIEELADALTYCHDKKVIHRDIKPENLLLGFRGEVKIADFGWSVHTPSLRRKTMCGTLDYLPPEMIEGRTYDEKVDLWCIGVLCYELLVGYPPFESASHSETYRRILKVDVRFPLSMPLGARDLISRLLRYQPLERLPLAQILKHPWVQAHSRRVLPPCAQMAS
The assay can be described thus: Inhibition of recombinant full length GST-tagged human Aurora C expressed in baculovirus expression system by Z'LYTE assay. In outline: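 Biochemical IC50 from a Z'LYTE kinase assay, with ATP at the Km for each kinase. Values are reported with standard error.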

The source made the active and inactive calls. The rule behind the calls is not given here.

T1 sequence (Q96GD4 whole entry): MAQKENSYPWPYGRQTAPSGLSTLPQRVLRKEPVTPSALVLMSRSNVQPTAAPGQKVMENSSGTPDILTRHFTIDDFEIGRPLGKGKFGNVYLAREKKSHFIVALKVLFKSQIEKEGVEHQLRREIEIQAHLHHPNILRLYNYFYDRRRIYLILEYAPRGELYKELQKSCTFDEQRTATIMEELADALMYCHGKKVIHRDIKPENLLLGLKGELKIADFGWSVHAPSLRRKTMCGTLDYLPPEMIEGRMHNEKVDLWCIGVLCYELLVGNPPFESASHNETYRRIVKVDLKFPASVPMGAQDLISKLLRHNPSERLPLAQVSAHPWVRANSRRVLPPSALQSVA

Turning to `CCOC(=O)c1[nH]cc2c1NC1=C(C(=O)CCC1)[C@H]2c1cccc(Oc2nc3ccccc3[nH]2)c1`, the IC50 (as a rule, the midpoint of a concentration-inhibition curve) was 6.11 nM in the assay on HeLa; 5860 nM in the assay with HEK293; greater than 10000 nM with PC-3; 3710 nM in the assay with HCT-116 [2]; 34 nM at Aurora kinase B [3]; 91 nM on Aurora kinase C. In the assay with HCT-116 [1], the result was Active. Moreover, the EC50 (in general, the midpoint of the concentration-response curve) on Aurora kinase B [4] worked out at 27 nM.

Source of the values: ChEMBL document CHEMBL4184148 (Bioorg Med Chem Lett, 2017).
